The source made the active and inactive calls. The calls are words filed in the database; no cut-off is given here.
Experiments:
3T3-L1 [1] = assay: Inhibition of mouse 3T3-L1 cells adipocyte differentiation assessed as reduction in adipogenic cocktail-induced PPARgamma mRNA expression after 24 hrs by RT-qPCR analysis; type: functional, cell-based; details: dose 0.01-1 µM
Summary of the method: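 Confluent 3T3-L1 preadipocytes received differentiation cocktail (0.5 mM IBMX, 100 ng/mL dexamethasone, 2 µg/mL insulin) with compound (0.01–1 µM; metformin 1 mM) for 24 h. mRNA was measured by SYBR Green RT-qPCR (30 cycles), normalized to β-actin, with the differentiated control set to 1. N = 4 independent experiments.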

3T3-L1 [2] = assay: Activation of AMPK pathway in adipogenic cocktail-induced mouse 3T3-L1 cells assessed as increase in AMP to ATP ratio at 1 uM after 24 hrs; type: cell-based; details: filed as activator
[3] = Apparent volume of distribution in Sprague-Dawley rat at 2 mg/kg, iv up to 24 hrs by LC-MS/MS analysis; details: in vivo, read-out: Vz
[4] = Half life in Sprague-Dawley rat at 5 mg/kg, po up to 24 hrs by LC-MS/MS analysis; type: ADME, organism-based; details: in vivo
Summary of the method: (§1)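 Male SD rats (180–220 g, n = 3) received compound in ethanol/saline (5:95), either intravenously at 2 mg/kg or intragastrically at 5 mg/kg. Plasma was sampled at 0, 0.5, 1, 2, 4, 8, 12 and 24 h. Concentrations were measured by LC-MS/MS, and PK parameters were calculated from the concentration–time data.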

C2C12 = assay: Activation of AMPK pathway in mouse C2C12 cells assessed as increase in glucose uptake at 1 uM after 6 hrs by 2-NBDG/Hoechst 33342 staining based Confocal microscopic method; type: cell-based; details: filed as activator
Summary of the method: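 C2C12 myoblasts kept in DMEM with 10% FBS and 1% penicillin/streptomycin at 37 °C under 5% CO2.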

3T3-L1 [5] = assay: Activation of AMPK pathway in mouse 3T3-L1 cells assessed as increase in NRF2 mRNA expression at 0.3 to 1 uM after 24 hrs by RT-qPCR analysis; type: cell-based; details: filed as activator, dose 0.3-1 µM
Mus musculus [6] = assay: Antiobesity activity in high fat diet-induced obese C57BL/6J mouse model assessed as decrease in lean mass at 20 mg/kg, ip administered for every other days for 6 weeks; type: functional, organism-based
Mus musculus [7] = assay: Antiobesity activity in high fat diet-induced obese C57BL/6J mouse model assessed as free fatty acid level at 20 mg/kg, ip administered for every other days for 6 weeks by auto-analyzer method (reference value: 1668.5 +/- 144.6 uM); type: functional
Summary of the method: (§2)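 Male C57BL/6J mice (7–8 weeks) fed HFC diet (60% fat, 1% cholesterol) for up to 14 weeks. From week 9, given 20 mg/kg i.p. every other day for 6 weeks in saline with 10% ethanol and 10% castor oil, or vehicle. Body weight and food intake recorded daily. At end, mice fasted 6 h, anesthetized, and blood collected into EDTA. Plasma chemistry run on an auto-analyzer; insulin by ultra-sensitive ELISA.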

3T3-L1 [8] = assay: Lipid lowering activity in mouse 3T3-L1 cells assessed as adipogenic cocktail-induced triglyceride levels at 1 uM up to 9 days by GPO-POD assay relative to control; type: functional, cell-based; details: time day <=9
Summary of the method: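 3T3-L1 cells were differentiated (cocktail on days 0–3, insulin thereafter) with 1 µM compound present during defined windows (days 0–3, 3–6, 6–9, or 0–3/0–6/0–9). TG was measured at day 9 by GPO-POD after Triton X-100 lysis and sonication. TG was normalized to BCA protein and expressed as % of differentiated control.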

[9] = AUC(0 to infinity) in Sprague-Dawley rat at 2 mg/kg, iv up to 24 hrs by LC-MS/MS analysis; type: ADME, organism-based; parameters: route intravenous, dose 2 mg/kg, time <=24; details: in vivo
Summary of the method: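 Male Sprague-Dawley rats (180-220 g, n = 3) received a single intravenous dose of 2 mg/kg in ethanol/saline (5:95). Blood was sampled at 0, 30 min, 1, 2, 4, 8, 12 and 24 h after dosing and centrifuged to plasma. Plasma drug levels were measured by LC-MS/MS, and pharmacokinetic parameters were calculated from the concentration-time data.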

3T3-L1 [10] = assay: Activation of AMPK pathway in adipogenic cocktail-induced mouse 3T3-L1 cells with SiRNA-induced AMPKalpha knock down assessed as decrease in TG level at 1 uM after 6 days by GPO-POD assay; type: cell-based; details: time 6.0 day
Summary of the method: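 3T3-L1 cells at 80% density transfected with 50 nM AMPKα siRNA or negative control for 24 h. Once confluent, differentiated with adipogenic cocktail with or without compound. Protein by Western blot normalized to actin. TG measured by GPO-POD kit, normalized to BCA protein, expressed as % of control.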

3T3-L1 [11] = assay: Activation of AMPK pathway in adipogenic cocktail-induced mouse 3T3-L1 cells assessed as decrease in ATP level at 0.3 to 1 uM after 24 hrs; type: cell-based; details: filed as activator, dose 0.3-1 µM
Summary of the method: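 Confluent 3T3-L1 pre-adipocytes exposed to adipogenic cocktail (0.5 mM IBMX, 100 ng/mL dexamethasone, 2 µg/mL insulin) with compound at 0.3 or 1 µM for 24 h. ATP quantified with a commercial luminescent kit and normalized to protein.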

Mus musculus [12] = assay: Antiobesity activity in high fat diet-induced obese C57BL/6J mouse model assessed as creatinine level at 20 mg/kg, ip administered for every other days for 6 weeks by auto-analyzer method (reference value: 14.9 +/- […]); type: functional; summary of the method: as §2
Mus musculus [13] = assay: Antiobesity activity in high fat diet-induced obese C57BL/6J mouse model assessed as albumin level at 20 mg/kg, ip administered for every other days for 6 weeks by auto-analyzer method (reference value: 38.7 […]); type: functional; summary of the method: as §2
3T3-L1 [14] = assay: Activation of AMPK pathway in mouse 3T3-L1 cells assessed as increase in TFAM mRNA expression at 0.3 to 1 uM after 24 hrs by RT-qPCR analysis; type: cell-based; details: filed as activator, dose 0.3-1 µM
[15] = Clearance in Sprague-Dawley rat at 2 mg/kg, iv up to 24 hrs by LC-MS/MS analysis; type: ADME, organism-based; details: in vivo; summary of the method: as §1
[16] = Half life in Sprague-Dawley rat at 2 mg/kg, iv up to 24 hrs by LC-MS/MS analysis; type: ADME, organism-based; details: in vivo; summary of the method: as §1
3T3-L1 [17] = assay: Inhibition of mouse 3T3-L1 cells adipocyte differentiation assessed as reduction in adipogenic cocktail-induced SCD1 protein expression at 0.3 to 1 uM after 6 days by Western blot analysis; type: functional, cell-based; details: dose 0.3-1 µM, time 6.0 day
Summary of the method: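 3T3-L1 preadipocytes were differentiated with cocktail for 3 days, then insulin medium for 3 days, with compound (0.3 or 1 µM) present throughout. Cells were harvested on day 6 and proteins measured by Western blot, with densitometry normalized to actin.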

3T3-L1 [18] = assay: Cytotoxicity against mouse 3T3-L1 cells assessed as change in LDH releasing level at 5 uM after 6 days by LDH releasing assay; type: cell-based; details: 3t3-l1, 144 h, time 6 day
Summary of the method: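 Differentiating 3T3-L1 cells were treated at 5 µM for 6 days. Plates were centrifuged and LDH activity in the supernatant was read at 490 nm. Release was expressed as fold = (treated − blank)/(control − blank), with untreated cells as blank and vehicle-differentiated control set to 1.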

Vd [3] [L/kg] | Structure (SMILES) | inhibition (3T3-L1 [1]) | Activity (3T3-L1 [2]) | half-life [4] [h] | Activity (C2C12) | Activity (3T3-L1 [5]) | Activity (Mus musculus [6]) | Activity (Mus musculus [7]) [µM] | Activity (3T3-L1 [8]) | AUC(0-inf) [9] [ng·h/mL] | Activity (3T3-L1 [10]) | Activity (3T3-L1 [11]) | Activity (Mus musculus [12]) [µM] | Activity (Mus musculus [13]) [g/L] | Activity (3T3-L1 [14]) | clearance [15] [mL/min/kg] | half-life [16] [h] | inhibition (3T3-L1 [17]) | Activity (3T3-L1 [18])
33.8 | CN(C)CCCNc1nc(-c2[nH]c3ccccc3c2C=O)nc2ccccc12 | Dose-dependent effect | Active | 5.1 | Active |  |  |  |  |  |  |  |  |  |  |  |  |  | 
 | COc1ccc2[nH]c(-c3nc(NCCCCN4CCCC4)c4ccccc4n3)c(C=O)c2c1 | Dose-dependent effect |  | 4.2 |  | Active | Active | 694.4 | Active | 314 | inactive | Active | 14.5 | 30.4 | Active | 107 | 4.4 | Active | Non-Toxic
